A selection: hits, their analogues and other compounds. The true share with any hit is near 5.1%.
STAT3 inh: IL-6 driven STAT3 reporter inhibitors, primary screen, U3A cells, luciferase, luminescence, MLSCN library | inhibition, % at 5.5 µM | 190,000 compounds, 0.89% hits | IL-6 STAT3-luciferase reporter; host cell line lacks STAT1 | AID 862, 2007;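 active = inhibition above the mean inhibition across all screened compounds plus 3 SD, cut at about 44% in these data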;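 also: 0% = DMSO only wells and 100% = 100 µM nifuroxazide control wells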
APP 5'UTR act: activators of APP 5'UTR luciferase reporter, primary screen, SH-SY5Y cells; SH-SY5Y APP 5'UTR luciferase reporter, luminescence; zero percent = DMSO vehicle wells; activation, % at 2 µM; 190,000 compounds, 1% hits;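 active = activation above a set limit, based on mean plus 3 SD of controls, cut at about 140% in these data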
STAT3 act: IL-6 driven STAT3 reporter potentiators, primary screen, U3A cells, luciferase, luminescence, MLSCN library; 190,000 compounds, 0.91% hits; IL-6 STAT3-luciferase reporter; 100% = signal with IL-6 EC80 alone; activation (% of control), % at 5.6 µM;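 active = activation above the screen-wide mean of compound activation plus 3 SD, cut at about 130% in these data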;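 also: 0% = background luminescence of wells with medium and substrate only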
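Material: STAT3-luciferase reporter U3A cells; Probe or stimulus: IL-6 (33 ng/mL); Incubation: compound pre-incubation 1 h before IL-6, then 6 h stimulation at 37 °C; Technique: luminescence from STAT3-driven luciferase reporter; Evaluation: % activation versus median of IL-6-stimulated wells; Controls: IL-6-only high control.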
NF-kB expr up: activators of NF-kB expression in neurons, primary screen, cell-based, HTS. 190,000 compounds, 1.6% hits. AID 1239, 2008. fold change at 12.5 µM. human neuronal cells, NF-kB reporter expression; stronger effect = higher value; in the data active = fold change above about 3.3
STAT1 inh: STAT1 signaling inhibitors, primary screen, cell-based, HTS, luciferase reporter; inhibition, % at 5.5 µM; 200,000 compounds, 0.35% hits; NIH 3T3 STAT1-luciferase reporter, IFN-gamma, luminescence;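 active = inhibition above a set limit, the mean inhibition across all tested compounds plus 3 SD, cut at about 34% in these data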;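 also: 0% = IFN-gamma with DMSO and 100% = IFN-gamma with 300 µM nifuroxazide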
STAT1 act: STAT1 signaling activators, primary screen, cell-based, HTS, luciferase reporter; NIH 3T3 STAT1-luciferase reporter, IFN-gamma, luminescence; 100% = IFN-gamma alone, no compound; activation (% of control), % at 5.5 µM; AID 932, 2007; 200,000 compounds, 2.6% hits;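 active = activation above the screen-wide mean activation plus 3 SD, cut at about 130% in these data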;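 also: raw ratio to IFN-gamma control signal so 100% means no change and 0% no light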
STAT1 activ conf: STAT1 signaling activators, confirmation, cell-based, HTS, luciferase reporter; shares compounds with STAT1 act; NIH 3T3 STAT1-luciferase reporter, IFN-gamma potentiation, luminescence; 100% = IFN-gamma EC80 alone, no compound; activation (% of control), % at 5.7 µM; 1,200 compounds, 97% hits;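 active = activation above a set limit carried over from the earlier primary STAT1 screen, cut at about 140% in these data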;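 also: simple ratio to median IFN-gamma plus DMSO wells so 0% means no light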
NFkB act STAT1ct: NF-kB reporter activators, TNF-alpha stimulated, counter-screen for STAT1 activator project, cell-based, HEK293T, luciferase luminescence; activation (% of control), % at 5.7 µM; 100% = TNF-alpha with vehicle only; 1,200 compounds, 43% hits; shares compounds with STAT1 act; AID 1306, 2008;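 active = activation above the mean of solvent-only control wells plus 3 SD, set per campaign, cut at about 130% in these data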;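 also: TNF-alpha given at a submaximal dose yielding about 80% of full reporter signal; values are well signal over median control so 100% means no change and 0% no light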
STAT3 act 2: STAT3 reporter activation by STAT1 hits, confirmation, counter-screen for STAT1 activator project, U3A cells, luciferase, luminescence. shares compounds with STAT1 act. IL-6; cells lack STAT1; 100 = IL-6 alone, no compound effect. activation (% of control), % at 5.7 µM. 1,200 compounds, 46% hits. AID 1316, 2008;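 active = activation above the solvent-only control well mean plus 3 SD, set per plate batch, cut at about 110% in these data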;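 also: 0% = no luminescence and 100% = median IL-6 plus DMSO wells; higher means more STAT3 reporter activation so hits are non-selective activators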
* marks the source's active call; other numbers are inactive results; · = no result shown.

SMILES	STAT3 inh	APP 5'UTR act	STAT3 act	NF-kB expr up	STAT1 inh	STAT1 act	STAT1 activ conf	NFkB act STAT1ct	STAT3 act 2
O=[N+]([O-])c1ccc(/C=C/c2ccc3cccc([N+](=O)[O-])c3n2)cc1	16.8	-12.4	87.4	1.13	-13.6	112.1	·	·	·
O=c1c2ccccc2nnn1CSc1ccccc1F	14.7	152.3*	86.5	4.66*	-60.3	159.9*	198.3*	115.3	103.2
COc1ccc(-c2nc3ccc([N+](=O)[O-])cc3[nH]2)cc1	27.4	160.4*	79.2	8.66*	-93.2	181.9*	251.3*	131.1	98.1
Cn1cccc1C(=O)C(=O)Nc1ccc(F)c(F)c1	9.6	139.3*	93.8	5.17*	-60.2	154.0*	192.7*	132.9	106.7
COc1ccc(CC(=O)Nc2ccc(OC)nc2)cc1	-5.6	2.2	111.0	1.08	4.7	94.3	·	·	·
Nc1nc(N2CCN(C(=O)c3ccco3)CC2)nc2ccc(Br)cc12	1.8	218.7*	99.6	1.39	-87.7	179.5*	195.1*	140.8*	118.3*
N#CC1=C2SC=C(c3ccc(Br)cc3)N2CCCC1=O	12.6	175.7*	91.2	6.81*	-63.6	156.9*	193.7*	147.0*	102.0
CN1CCN(CC(=O)Nc2nc(-c3ccccc3)cs2)CC1	7.9	11.8	99.7	0.95	4.2	96.2	·	·	·
CC(NC(=O)NNC(=O)c1ccncc1)(C(F)(F)F)C(F)(F)F	5.2	-13.5	101.8	1.02	-10.2	108.3	·	·	·
O=C(Nc1nc(-c2ccc(F)c(F)c2)cs1)c1ccc(OCC2CCCO2)cc1 (stereo not drawn)	0.7	24.4	95.3	0.99	-11.0	110.0	·	·	·
COc1cc(/C=N/O)ccc1OCc1ccc(Cl)cc1	22.4	191.2*	84.7	8.39*	-59.3	155.2*	282.9*	147.5*	141.1*
CC1=CC(C)C2(CO)COC(c3ccccc3O)C1C2C (stereo not drawn)	-2.7	-3.1	106.2	0.99	-0.6	100.5	·	·	·
COc1ccccc1NC(=O)C(CCS(C)(=O)=O)N1C(=O)c2ccccc2C1=O (stereo not drawn)	-1.9	8.9	104.0	1.22	-10.5	109.6	·	·	·
COc1ccc(NC(=O)C(=O)NNC(=O)c2cccs2)c(OC)c1	28.3	2.0	82.1	1.05	9.0	92.0	·	·	·
NC(N)=Nc1nc(C2COc3ccccc3O2)cs1 (stereo not drawn)	12.0	165.5*	91.8	4.99*	-71.8	164.2*	202.4*	131.7	104.8
N#Cc1c(C#N)c(-c2ccccc2)n(-c2ccc(C(=O)O)cc2)c1N	-0.4	17.2	100.6	1.19	-10.4	109.5	·	·	·
Cn1nccc1C(=O)Nc1ccc2c(c1)OCCO2	17.1	68.1	89.5	2.14	-20.3	116.1	·	·	·
COc1ccc2nc(-c3ccccc3)[nH]c2c1	34.3	177.9*	73.8	5.54*	-45.3	153.3*	198.7*	123.6	104.3
COc1ccc2cc(-c3nc4ccccc4n3C)c(=O)oc2c1	0.2	91.8	103.0	3.39*	-53.2	154.7*	168.9*	123.8	117.1*
Clc1cccc(/C=N/Nc2ncnc3ccccc23)c1	-32.6	·	132.7	4.36*	-67.4	161.6*	227.0*	143.2*	133.6*
